Tests used:
NCI-H322M = assay: Antiproliferative activity against human NCI-H322M cells assessed as cell growth at 10 uM incubated for 48 hrs by sulforhodamine B assay relative to control; format: functional; conditions: read-out: Activity
Summary of the method: (§1)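 NCI DTP NCI-60 one-dose screen on the NSCLC panel. Cells were seeded at densities set by doubling rate and incubated 24 h. They were then exposed to a single 10 μM dose for 48 h. Each value is a growth percentage relative to the initial cell population: positive means net growth, negative means net cell kill.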

HOP-62 = assay: Antiproliferative activity against human HOP-62 cells assessed as cell growth at 10 uM incubated for 48 hrs by sulforhodamine B assay relative to control; format: functional; conditions: read-out: Activity; summary of the method: as §1
A549 [1] = assay: Cytotoxicity against human A549 cells assessed as cell growth inhibition measured after 72 hrs by MTT assay; format: functional, cell-based; conditions: A549, 72 h
Summary of the method: (§2)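 Cells kept in RPMI 1640 with 10% FBS at 37 °C, 5% CO₂, passaged every 2–3 days; grown to confluence, seeded at 5,000–7,000 cells/well depending on line, incubated 24 h. Compounds dissolved in 1% DMSO, diluted in medium to 1, 4, 16, 32 μM (6 replicates each), 72 h exposure. MTT 3–4 h, medium aspirated, DMSO added, 15 min, OD 540 nm; IC50 relative to untreated cells.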

NCI-H460 [2] = assay: Antiproliferative activity against human NCI-H460 cells assessed as cell growth at 10 uM incubated for 48 hrs by sulforhodamine B assay relative to control; format: functional; conditions: read-out: Activity; summary of the method: as §1
EKVX = assay: Antiproliferative activity against human EKVX cells assessed as cell growth at 10 uM incubated for 48 hrs by sulforhodamine B assay relative to control; format: functional; conditions: read-out: Activity; summary of the method: as §1
NCI-H1975 = assay: Cytotoxicity against human NCI-H1975 cells assessed as cell growth inhibition measured after 72 hrs by MTT assay; format: functional, cell-based; conditions: NCI-H1975, 72 h; summary of the method: as §2
NCI-H226 = assay: Antiproliferative activity against human NCI-H226 cells assessed as cell growth at 10 uM incubated for 48 hrs by sulforhodamine B assay relative to control; format: functional; conditions: read-out: Activity; summary of the method: as §1
HOP-92 = assay: Antiproliferative activity against human HOP-92 cells assessed as cell growth at 10 uM incubated for 48 hrs by sulforhodamine B assay relative to control; format: functional; conditions: read-out: Activity; summary of the method: as §1
A549 [3] = assay: Antiproliferative activity against human A549/ATCC cells assessed as cell growth at 10 uM incubated for 48 hrs by sulforhodamine B assay relative to control; format: functional; conditions: read-out: Activity; summary of the method: as §1
NCI-H460 [4] = assay: Cytotoxicity against human NCI-H460 cells assessed as cell growth inhibition measured after 72 hrs by MTT assay; format: functional, cell-based; conditions: NCI-H460, 72 h; summary of the method: as §2
NCI-H522 = assay: Antiproliferative activity against human NCI-H522 cells assessed as cell growth at 10 uM incubated for 48 hrs by sulforhodamine B assay relative to control; format: functional; conditions: read-out: Activity; summary of the method: as §1
NCI-H23 = assay: Antiproliferative activity against human NCI-H23 cells assessed as cell growth at 10 uM incubated for 48 hrs by sulforhodamine B assay relative to control; format: functional; conditions: read-out: Activity; summary of the method: as §1
HCC827 = assay: Cytotoxicity against human HCC827 cells assessed as cell growth inhibition measured after 72 hrs by MTT assay; format: functional, cell-based; conditions: HCC827, 72 h; summary of the method: as §2

## c1ccc2cc(Cn3cc[n+](CCCCCCn4cc[n+](Cc5ccc6ccccc6c5)c4)c3)ccc2c1
NCI-H322M
  growth at 10 µM: 76.2%
HOP-62
  growth at 10 µM: 55.8%
A549 [1]
  IC50: < 1 µM
NCI-H460 [2]
  growth at 10 µM: 24.6%
EKVX
  growth at 10 µM: 37.3%
NCI-H1975
  IC50: 6 µM
NCI-H226
  growth at 10 µM: 69.6%
HOP-92
  growth at 10 µM: 59.9%
A549 [3]
  growth at 10 µM: 38.6%
NCI-H460 [4]
  IC50: 2 µM
NCI-H522
  growth at 10 µM: 33.1%
NCI-H23
  growth at 10 µM: 30.5%
HCC827
  IC50: 12 µM

## c1ccc2cc(Cn3cc[n+](CCCCCCCn4cc[n+](Cc5ccc6ccccc6c5)c4)c3)ccc2c1
NCI-H322M
  growth at 10 µM: 58.6%
HOP-62
  growth at 10 µM: 32.6%
A549 [1]
  IC50: 2 µM
NCI-H460 [2]
  growth at 10 µM: 14.6%
EKVX
  growth at 10 µM: 27.9%
NCI-H1975
  IC50: 3 µM
NCI-H226
  growth at 10 µM: 59.5%
A549 [3]
  growth at 10 µM: 26.7%
NCI-H460 [4]
  IC50: 3 µM
NCI-H522
  growth at 10 µM: 5.87%
NCI-H23
  growth at 10 µM: 14.4%
HCC827
  IC50: 10 µM

## c1ccc2cc(Cn3cc[n+](CCCn4cc[n+](Cc5ccc6ccccc6c5)c4)c3)ccc2c1
NCI-H322M
  growth at 10 µM: 84.4%
HOP-62
  growth at 10 µM: 67.2%
A549 [1]
  IC50: 22 µM
NCI-H460 [2]
  growth at 10 µM: 75.3%
EKVX
  growth at 10 µM: 82.7%
NCI-H1975
  IC50: > 30 µM
NCI-H226
  growth at 10 µM: 81.9%
HOP-92
  growth at 10 µM: 67.5%
A549 [3]
  growth at 10 µM: 62.3%
NCI-H460 [4]
  IC50: 20 µM
NCI-H522
  growth at 10 µM: 56.6%
NCI-H23
  growth at 10 µM: 77.8%
HCC827
  IC50: > 30 µM

## c1ccc2cc(Cn3cc[n+](Cn4cc[n+](Cc5ccc6ccccc6c5)c4)c3)ccc2c1
NCI-H322M
  growth at 10 µM: 87.6%
HOP-62
  growth at 10 µM: 84.2%
A549 [1]
  IC50: > 30 µM
EKVX
  growth at 10 µM: 89.4%
NCI-H1975
  IC50: > 30 µM
NCI-H226
  growth at 10 µM: 92.6%
HOP-92
  growth at 10 µM: 67%
A549 [3]
  growth at 10 µM: 70.8%
NCI-H460 [4]
  IC50: 16 µM
NCI-H522
  growth at 10 µM: 51%
NCI-H23
  growth at 10 µM: 88.3%
HCC827
  IC50: > 30 µM

## c1ccc2cc(Cn3cc[n+](Cc4ccc5ccccc5c4)c3)ccc2c1
NCI-H1975
  IC50: 6 µM
NCI-H460 [4]
  IC50: 4 µM
HCC827
  IC50: 9 µM
